Measurements from ChEMBL document CHEMBL1127320, “Dual-action cephalosporins incorporating a 3'-tertiary-amine-linked quinolone” (J Med Chem, 1994).
Values after ≈ are worked out from the molar mass of the structure shown.

How the values were obtained:
[1] = test system: Citrobacter freundii; assay: In vitro minimum inhibitory concentration was measured against Citrobacter freundii BS-16 (beta lactamase producer) strain.; assay type: functional
Outline: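 MICs were determined by agar dilution with 2-fold dilutions giving final 128–0.0156 µg/mL, extended to 0.000977 µg/mL where needed. Streptococci were tested on brain heart infusion agar plus 20 units/mL catalase, Proteus on Mueller-Hinton with 3% agar, and others on Mueller-Hinton agar. Inocula were 100-fold-diluted overnight cultures, about 3 × 10^4 CFU/spot, read after overnight incubation at 36 °C.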

[2] = test system: Escherichia coli; assay: In vitro minimum inhibitory concentration was measured against Escherichia coli 257 strain.; assay type: functional
Outline: (§1)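 Streptococci were tested on brain heart infusion agar plus 20 units/mL catalase, Proteus on Mueller-Hinton with 3% agar, and others on Mueller-Hinton agar. Inocula were 100-fold-diluted overnight cultures, about 3 × 10^4 CFU/spot, read after overnight incubation at 36 °C.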

[3] = test system: Escherichia coli; assay: In vitro minimum inhibitory concentration was measured against Escherichia coli ATCC 25922 strain.; assay type: functional; outline: as §1
[4] = test system: Enterococcus faecalis; assay: In vitro minimum inhibitory concentration was measured against Enterococcus faecalis ATCC 29212 strain.; assay type: functional; outline: as §1
[5] = test system: Enterobacter cloacae; assay: In vitro minimum inhibitory concentration was measured against Enterobacter cloacae 5699 strain.; assay type: functional
[6] = test system: Enterobacter cloacae; assay: In vitro minimum inhibitory concentration was measured against Enterobacter cloacae p99 (beta lactamase producer) strain.; assay type: functional
[7] = test system: Micrococcus luteus; assay: In vitro minimum inhibitory concentration was measured against Micrococcus luteus ATCC 9341 strain.; assay type: functional; outline: as §1
[8] = molecular target: T1, Penicillin-binding protein 1A (Escherichia coli K-12) (UniProt P02918); assay: Affinity for penicillin binding protein 1a of Escherichia coli UB1005 (DC0) was evaluated.; set-up: unit not given here
T1 sequence (whole entry): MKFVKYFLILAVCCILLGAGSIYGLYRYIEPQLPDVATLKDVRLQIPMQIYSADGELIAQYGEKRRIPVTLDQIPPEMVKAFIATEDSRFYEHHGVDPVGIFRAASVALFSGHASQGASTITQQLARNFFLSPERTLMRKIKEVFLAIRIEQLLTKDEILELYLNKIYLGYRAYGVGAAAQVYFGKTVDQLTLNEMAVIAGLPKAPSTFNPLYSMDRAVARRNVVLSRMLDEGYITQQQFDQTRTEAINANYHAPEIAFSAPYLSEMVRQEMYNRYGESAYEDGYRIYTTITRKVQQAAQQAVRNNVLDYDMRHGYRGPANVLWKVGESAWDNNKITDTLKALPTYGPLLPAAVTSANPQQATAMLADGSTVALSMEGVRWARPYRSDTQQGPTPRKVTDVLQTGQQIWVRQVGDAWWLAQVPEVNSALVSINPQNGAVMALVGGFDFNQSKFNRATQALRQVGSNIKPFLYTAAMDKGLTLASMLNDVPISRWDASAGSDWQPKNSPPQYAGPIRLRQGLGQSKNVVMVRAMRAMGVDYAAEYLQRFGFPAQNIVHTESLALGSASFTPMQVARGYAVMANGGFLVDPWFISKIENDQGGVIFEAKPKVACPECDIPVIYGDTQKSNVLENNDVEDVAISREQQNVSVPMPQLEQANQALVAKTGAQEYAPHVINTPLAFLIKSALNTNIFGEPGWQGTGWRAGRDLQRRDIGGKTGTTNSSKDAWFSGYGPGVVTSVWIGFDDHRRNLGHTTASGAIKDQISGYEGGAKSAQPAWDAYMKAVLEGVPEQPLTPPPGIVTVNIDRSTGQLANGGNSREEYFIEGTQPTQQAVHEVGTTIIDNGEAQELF
Outline: (§2)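 Solubilised membranes from sonicated E. coli UB1005 served as the binding-protein source. Binding was read as inhibition of [14C]penicillin G binding.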

[9] = molecular target: T2, Penicillin-binding protein 1B (Escherichia coli K-12) (UniProt P02919); assay: Affinity for penicillin binding protein 1b of Escherichia coli UB1005 (DC0) was evaluated.; set-up: unit not given here; outline: as §2
T2 sequence (whole entry): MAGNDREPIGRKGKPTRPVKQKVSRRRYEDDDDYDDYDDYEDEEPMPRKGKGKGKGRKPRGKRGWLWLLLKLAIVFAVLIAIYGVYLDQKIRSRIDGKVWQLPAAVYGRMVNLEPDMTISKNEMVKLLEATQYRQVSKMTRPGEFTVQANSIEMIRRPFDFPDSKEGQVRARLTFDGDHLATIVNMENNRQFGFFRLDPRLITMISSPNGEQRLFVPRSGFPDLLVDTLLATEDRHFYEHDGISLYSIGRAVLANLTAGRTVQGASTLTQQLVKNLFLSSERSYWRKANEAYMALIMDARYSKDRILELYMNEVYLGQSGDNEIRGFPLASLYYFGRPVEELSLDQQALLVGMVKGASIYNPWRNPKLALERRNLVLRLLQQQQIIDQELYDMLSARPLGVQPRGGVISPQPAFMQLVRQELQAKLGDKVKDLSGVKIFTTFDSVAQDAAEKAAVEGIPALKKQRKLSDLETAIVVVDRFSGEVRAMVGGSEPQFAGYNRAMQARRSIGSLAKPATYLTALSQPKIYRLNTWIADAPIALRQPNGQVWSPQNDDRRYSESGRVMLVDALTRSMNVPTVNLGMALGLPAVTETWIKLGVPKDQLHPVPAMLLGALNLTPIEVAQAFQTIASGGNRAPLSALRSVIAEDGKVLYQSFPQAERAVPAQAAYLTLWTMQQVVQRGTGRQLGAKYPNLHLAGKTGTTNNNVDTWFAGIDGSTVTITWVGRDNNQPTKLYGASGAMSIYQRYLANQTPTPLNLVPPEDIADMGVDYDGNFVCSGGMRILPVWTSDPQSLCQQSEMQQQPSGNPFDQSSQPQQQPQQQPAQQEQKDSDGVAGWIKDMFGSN

[10] = test system: Pseudomonas aeruginosa; assay: In vitro minimum inhibitory concentration was measured against Pseudomonas aeruginosa 18S/H strain.; assay type: functional; outline: as §1
[11] = test system: Pseudomonas aeruginosa; assay: Bacterial challenge for systemic murine infection against Pseudomonas aeruginosa 8780; assay type: functional
Outline: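 Mouse protection test in CD1 Swiss albino mice (18-20 g) infected intraperitoneally with 0.5 mL of diluted bacterial suspension. Subcutaneous doses (250 to 0.05 mg/kg) were given immediately after infection and again 3 h later. Six mice per group were used. ED50 was obtained by the Reed-Muench method.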

[12] = test system: Serratia marcescens; assay: In vitro minimum inhibitory concentration was measured against Serratia marcescens 1071(beta lactamase producer) strain.; assay type: functional; outline: as §1
[13] = test system: Staphylococcus aureus; assay: Bacterial challenge for systemic murine infection against Staphylococcus aureus Smith; assay type: functional
[14] = test system: Serratia marcescens; assay: Bacterial challenge for systemic murine infection against Serratia marcescens SM; assay type: functional
Outline: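 Mouse protection test in CD1 Swiss albino mice (18-20 g). Mice were infected intraperitoneally with 0.5 mL of diluted bacterial suspension. A single subcutaneous dose at the dorsal neck base was given within 5 min, with doses from 250 to 0.05 mg/kg. Six mice per group were used. ED50 was obtained by the Reed-Muench method.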

[15] = test system: Staphylococcus aureus; assay: In vitro minimum inhibitory concentration was measured against Staphylococcus aureus 67-0 (Methicillin resistant) strain.; assay type: functional
[16] = test system: Staphylococcus aureus; assay: In vitro minimum inhibitory concentration was measured against Staphylococcus aureus 753 (Methicillin resistant) strain.; assay type: functional
[17] = test system: Staphylococcus aureus; assay: In vitro minimum inhibitory concentration was measured against Staphylococcus aureus smith strain.; assay type: functional
[18] = test system: Escherichia coli; assay: Minimum inhibitory concentration against E. coli UB1005 (DC0)

Row | Compound | MIC [1] [µg/mL] | MIC [2] [µg/mL] | MIC [3] [µg/mL] | MIC [4] [µg/mL] | MIC [5] [µg/mL] | MIC [6] [µg/mL] | MIC [7] [µg/mL] | Binding affinity [8] | Binding affinity [9] | MIC [10] [µg/mL] | LD50 [11] | MIC [12] [µg/mL] | LD50 [13] | LD50 [14] | MIC [15] [µg/mL] | MIC [16] [µg/mL] | MIC [17] [µg/mL] | MIC [18] [µg/mL]
1 | CO/N=C(\C(=O)N[C@@H]1C(=O)N2C(C(=O)O)=C(CN3CCN(c4cc5c(cc4F)c(=O)c(C(=O)O)cn5C4CC4)CC3)CS[C@H]12)c1csc(N)n1 | 0.125 (≈ 0.172 µM) | 0.125 (≈ 0.172 µM) | 0.125 (≈ 0.172 µM) | 4 (≈ 5.5 µM) | 0.5 (≈ 0.688 µM) | 0.125 (≈ 0.172 µM) | 0.125 (≈ 0.172 µM) | > 100 | > 100 | 2 (≈ 2.75 µM) | >10000 | 1 (≈ 1.38 µM) | >8 | 27 | 8 (≈ 11 µM) | 4 (≈ 5.5 µM) | 4 (≈ 5.5 µM) | 1 (≈ 1.38 µM)
2 | CO/N=C(\C(=O)N[C@@H]1C(=O)N2C(C(=O)O)=C(COC(C)=O)CS[C@H]12)c1csc(N)n1 [CEFOTAXIME] | 32 (≈ 70.3 µM) | 0.031 (≈ 0.0681 µM) | 0.063 (≈ 0.138 µM) | 0.25 (≈ 0.549 µM) | 0.125 (≈ 0.274 µM) | 64 (≈ 141 µM) | 0.031 (≈ 0.0681 µM) | 0.1 | 0.5 | 128 (≈ 281 µM) | >250 | 32 (≈ 70.3 µM) | 6 | <25 | > 128 | > 128 | 2 (≈ 4.39 µM) | 0.031 (≈ 0.0681 µM)
